Measured values of several laboratories.
Each line is one published result; the experiments were not run side by side.
Target: Calcium/calmodulin-dependent protein kinase type II subunit beta (CAMK2B, Homo sapiens, UniProt Q13554)

Compound | assay | conditions | remaining binding [%]
O=C(NCC1CCOCC1)c1n[nH]cc1NC(=O)c1c(F)cccc1F | binding, competition with immobilised ligand | 1 µM | 75
Nc1ncc2c(n1)-c1c([nH]c3ccc(C#CC4CC4)cc13)CCCC2 | binding, competition with immobilised ligand | 1 µM | 100
C[C@@H](c1ccc(-n2cnc3c(N)ncnc32)cc1)N1CCc2nn(C)c(Cc3ccccc3)c2C1=O | binding, competition with immobilised ligand | 0.1 µM | 98
CC1CCCN1c1nccc(-c2cnn3ncccc23)n1 (stereo not drawn) | binding | 1 µM | 98
Cc1cnc(Nc2ccc(C(=O)N3CCC(N4CCCC4)CC3)cc2)nc1-c1cc2ccccc2s1 | binding, competition with immobilised ligand | 1 µM | 90
c1cncc(-c2cccc(Nc3nccc(NC4CCCCC4)n3)c2)c1 | binding, competition with immobilised ligand | 10 µM | 94
O=C(NCCCN1CCOCC1)c1ccc(Nc2ncc(Cl)c(-c3ccc(Cl)s3)n2)cc1 | binding, competition with immobilised ligand | 1 µM | 79
C[C@@H](c1cccc(C#N)c1)n1cc(Cl)cc(C(N)=O)c1=N | cell-free assay, competition with immobilised ligand | 1 µM | 100
CN(C)c1nccc(-c2cnc3ncccn23)n1 | binding | 1 µM | 89
CN([C@@H]1CCc2c(CC(=O)O)c3cc(S(C)(=O)=O)ccc3n2C1)S(=O)(=O)c1ccc(F)cc1 | cell-free assay, competition with immobilised ligand | 1 µM | 100
CN(CCCC(F)(F)F)c1nccc(-c2cnn3ncccc23)n1 | binding | 1 µM | 100
Cn1nc(C(=O)NCc2ccc(C(=O)O)cc2)cc1-c1ccc2[nH]ccc2c1 | cell-free assay, competition with immobilised ligand | 0.1 µM | 91
COc1cnc(Nc2cccc(S(N)(=O)=O)c2)nc1N1CCN(c2ccccc2)C(=O)C1 | binding, competition with immobilised ligand | 1 µM | 100
C[C@H](c1ccnc(Nc2nc3ccc(-c4cc(N(C)C)ncn4)cc3[nH]2)c1)N1CCN(C(=O)CC(F)(F)F)CC1 | cell-free assay, competition with immobilised ligand | 0.1 µM | 92
N[C@H]1CCN(c2nccc(-c3cnn4ncccc34)n2)C1 | binding | 1 µM | 100
CN(c1ccnc(CNc2nc(Nc3ccc4c(c3)CC(=O)N4)ncc2C(F)(F)F)n1)S(C)(=O)=O | cell-free assay, competition with immobilised ligand | 1 µM | 86
CN(c1nccc(-c2cnn3ncccc23)n1)C1CC1 | binding | 1 µM | 84
O=C(O)[C@@H]1[C@@H](Cn2nnc3ccccc3c2=O)CC[C@H]1C(=O)c1ccc(OCCC2CCOCC2)cc1 | cell-free assay, competition with immobilised ligand | 1 µM | 100
FC(F)(F)Oc1cccc(-c2cnc3ccc(-c4ccncc4)nn23)c1 | cell-free assay, competition with immobilised ligand | 5 µM | 47
C[C@H]1CCN(c2nccc(-c3cnn4ncccc34)n2)C1 | binding | 1 µM | 80
O=C(NCCCN1CCOCC1)c1ccc(Nc2nccc(-c3cc4ccccc4s3)n2)cc1 | binding, competition with immobilised ligand | 1 µM | 83
